Source: ChEMBL document CHEMBL4334422, “Toxicities and beneficial protection of H2S donors based on nonsteroidal anti-inflammatory drugs” (Medchemcomm, 2019)
Activity calls are given as the source filed them. No cut-off for these calls is given here.

Key:
[1] = Toxicity in Wistar kyoto rat assessed as neutrophil ratio in blood at 0.01 mmol/kg, ip administered for 14 days (reference value: 54.7%); type: organism-based; conditions: in vivo, 336 h
In short: (§1)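 Normal WKY rats, 6 per group, received an intraperitoneal injection once daily for 14 consecutive days. The compound was dissolved in 10% 1,3-propanediol, and controls received an equal volume of vehicle. Urine was collected in metabolic cages during dosing. At the end, blood was drawn from the eyeball for haematology, and urinalysis values were compared with the vehicle group.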

[2] = Toxicity in Wistar kyoto rat assessed as platelet count in blood at 0.01 mmol/kg, ip administered for 14 days (reference value: 670 10^9/L); type: organism-based; conditions: in vivo, 336 h; in short: as §1
[3] = Half life of compound in pH 7.4 phosphate buffer at 40 mM in presence of TECP or cysteine by methylene blue dye based UV-Vis spectrophotometric method; type: physicochemical; conditions: phosphate buffer with TECP or cysteine
In short: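 A 40 mM compound solution in pH 7.4 phosphate buffer was mixed with TECP or L-cysteine (1.0 mM) as promoter. Aliquots were mixed with methylene blue reagent, and after 20 min absorbance was read at 670 nm. H₂S was quantified against a Na₂S standard curve, and concentration-versus-time release curves were plotted to give half-lives.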

H9c2 [4] = assay: Cytoprotective activity against H2O2-induced toxicity in rat H9c2 cells assessed as increase in cell viability pretreated with compound followed by H2O2 addition and measured after 1 hrs relative to control; type: functional
In short: (§2)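 H9c2 cells were injured with H₂O₂ (400 µM) for 1, 4 or 8 h to give light, medium and heavy damage, in the presence of compound at 10–80 µM. Acetaminophen or ibuprofen served as controls. Viability was measured as mean ± SD of three experiments. SOD and MDA contents were measured as mean ± SD of four experiments. Morphology was assessed by Giemsa staining under light microscopy.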

[5] = Toxicity in Wistar kyoto rat assessed as glucose in urine at 0.01 mmol/kg, ip administered for 14 days; type: organism-based; conditions: in vivo, 336 h
In short: (§3)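 Normal WKY rats (6 per group) received compound in 10% 1,3-propanediol intraperitoneally daily for 14 days. Controls received an equal volume of vehicle. Urine was collected in metabolic cages throughout dosing. At the end of dosing, blood was taken from the eyeball for haematology, and urine parameters were analysed.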

[6] = Toxicity in Wistar kyoto rat assessed as ketone body level in urine at 0.01 mmol/kg, ip administered for 14 days (reference value: 4 umol/L); type: organism-based; conditions: in vivo, 336 h; in short: as §1
H9c2 [7] = assay: Cytoprotective activity against H2O2-induced toxicity in rat H9c2 cells assessed as decrease in MDA level pretreated with compound followed by H2O2 addition and measured after 8 hrs; type: functional, cell-based; in short: as §2
H9c2 [8] = assay: Cytoprotective activity against H2O2-induced toxicity in rat H9c2 cells assessed as increase in cell viability at 80 uM pretreated with compound followed by H2O2 addition and measured after 1 hrs relative to control; type: functional; in short: as §2
[9] = Toxicity in Wistar kyoto rat assessed as lymphocyte ratio in blood at 0.01 mmol/kg, ip administered for 14 days (reference value: 42.1%); type: organism-based; conditions: in vivo, 336 h; in short: as §1
[10] = Toxicity in Wistar kyoto rat assessed as urobilinogen level in urine at 0.01 mmol/kg, ip administered for 14 days (reference value: 1 umol/L); type: organism-based; conditions: in vivo, 336 h; in short: as §1
[11] = Toxicity in Wistar kyoto rat assessed as bilirubin level in urine at 0.01 mmol/kg, ip administered for 14 days (reference value: 10 umol/L); type: organism-based; conditions: in vivo, 336 h; in short: as §3
[12] = Toxicity in Wistar kyoto rat assessed as red blood cell count in blood at 0.01 mmol/kg, ip administered for 14 days (reference value: 6.83 10^12/L); type: organism-based; conditions: in vivo, 336 h; in short: as §1
[13] = Toxicity in Wistar kyoto rat assessed as proportion in urine at 0.01 mmol/kg, ip administered for 14 days (reference value: 1.01); type: organism-based; conditions: in vivo, 336 h; in short: as §1
H9c2 [14] = assay: Cytotoxicity against rat H9c2 cells assessed as reduction in cell viability at 10 to 80 uM incubated for 24 hrs; type: cell-based; conditions: h9c2, 24 h
In short: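 Rat cardiac H9c2 cells were grown in DMEM with 10% FBS and penicillin/streptomycin at 37 °C and 5% CO₂. They were seeded at 5×10⁴ cells/mL and allowed to adhere for 8 h. Cells were exposed to 10, 40 or 80 µM compound for 24 h, and survival was compared with untreated cells.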

H9c2 [15] = assay: Cytoprotective activity against H2O2-induced toxicity in rat H9c2 cells assessed as increase in cell viability at 10 to 80 uM pretreated with compound followed by H2O2 addition and measured after 8 hrs relative to control; type: functional; in short: as §2
[16] = Toxicity in Wistar kyoto rat assessed as urine pH at 0.01 mmol/kg, ip administered for 14 days (reference value: 8.4); type: organism-based; conditions: in vivo, 336 h; in short: as §1
[17] = Toxicity in Wistar kyoto rat assessed as monocyte ratio in blood at 0.01 mmol/kg, ip administered for 14 days (reference value: 0.5%); type: organism-based; conditions: in vivo, 336 h; in short: as §1
[18] = Toxicity in Wistar kyoto rat assessed as protein level in urine at 0.01 mmol/kg, ip administered for 14 days (Rvb =0 g/L); type: organism-based; conditions: in vivo, 336 h; in short: as §1
H9c2 [19] = assay: Cytoprotective activity against H2O2-induced toxicity in rat H9c2 cells assessed as increase in SOD level at 10 to 80 uM pretreated with compound followed by H2O2 addition and measured after 8 hrs; type: functional, cell-based; in short: as §2
[20] = Toxicity in Wistar kyoto rat assessed as nitrite level in urine at 0.01 mmol/kg, ip administered for 14 days; type: organism-based; conditions: in vivo, 336 h; in short: as §1
[21] = Toxicity in Wistar kyoto rat assessed as eosinophil ratio in blood at 0.01 mmol/kg, ip administered for 14 days (reference value: 1.8%); type: organism-based; conditions: in vivo, 336 h; in short: as §3
[22] = Toxicity in Wistar kyoto rat assessed as basophilic ratio in blood at 0.01 mmol/kg, ip administered for 14 days (reference value: 2.2%); type: organism-based; conditions: in vivo, 336 h; in short: as §3
[23] = Toxicity in Wistar kyoto rat assessed as occult blood cells level in urine at 0.01 mmol/kg, ip administered for 14 days (reference value: 10 /uL); type: organism-based; conditions: in vivo, 336 h; in short: as §1
[24] = Toxicity in Wistar kyoto rat assessed as leukocyte in urine at 0.01 mmol/kg, ip administered for 14 days (reference value: 10 ca cells/uL); type: organism-based; conditions: in vivo, 336 h; in short: as §1
[25] = Toxicity in Wistar kyoto rat assessed as hemoglobin count in blood at 0.01 mmol/kg, ip administered for 14 days (reference value: 138 g/L); type: organism-based; conditions: in vivo, 336 h; in short: as §3
[26] = Toxicity in Wistar kyoto rat assessed as leukocyte count in blood at 0.01 mmol/kg, ip administered for 14 days (reference value: 6.88 10^9/L); type: organism-based; conditions: in vivo, 336 h; in short: as §1
[27] = Toxicity in Wistar kyoto rat assessed as Vc in urine at 0.01 mmol/kg, ip administered for 14 days; type: organism-based; conditions: in vivo, 336 h; in short: as §3
Rattus norvegicus = assay: Antihypertensive activity in spontaneously hypertensive Wistar kyoto rat assessed as reduction in systolic arterial pressure at 20 mg/kg, ip administered for 6 hrs and measured every 30 mins post treatment by tail-cuff method; type: functional
In short: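 Male SHRs (8 weeks, 300 ± 25 g; 6 per group), given compound intraperitoneally once daily at 8 am in 0.5% (w/v) sodium carboxymethyl cellulose/DMSO 3/1 (v/v), 2 mL·kg⁻¹. Vehicle-treated SHR and WKY controls. SBP, DBP and heart rate were measured by tail-cuff on awake, restrained rats before dosing, then every 30 min for 6 h. Values are mean ± SD of four independent experiments.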

Question: For `CC(C)Cc1ccc(C(C)C(=O)Oc2ccc(C(N)=S)cc2)cc1` (stereo not drawn), which Activity [1] is on record?
Answer: 44.4%

Question: And the Activity [2]?
Answer: 161 ×10⁹ /L

Question: And the half-life at 40000 µM [3]?
Answer: 20.1 min

Question: What about the Activity (H9c2 [4]) of the same compound?
Answer: Dose-dependent effect

Question: And the Activity [5]?
Answer: Non-Toxic

Question: What about the Activity [6] of the same compound?
Answer: Non-Toxic

Question: And the Activity (H9c2 [7])?
Answer: Dose-dependent effect

Question: And the Activity (H9c2 [8])?
Answer: 11.9%

Question: And the Activity [9]?
Answer: 52.8%

Question: And the Activity [10]?
Answer: 16 µmol/L

Question: What about the Activity [11] of the same compound?
Answer: 17 µmol/L

Question: And the Activity [12]?
Answer: 5.5 ×10¹² /L

Question: What about the Ratio [13] of the same compound?
Answer: 1.005

Question: And the Activity (H9c2 [14])?
Answer: Non-Toxic

Question: And the Activity (H9c2 [15])?
Answer: < 5%

Question: What about the pH [16] of the same compound?
Answer: 7.5

Question: And the Activity [17]?
Answer: 1.8%

Question: What about the Activity [18] of the same compound?
Answer: 3 g/L

Question: What about the Activity (H9c2 [19]) of the same compound?
Answer: Active

Question: And the Activity [20]?
Answer: Non-Toxic

Question: And the Activity [21]?
Answer: 1%

Question: What about the Activity [22] of the same compound?
Answer: 0%

Question: And the Activity [23]?
Answer: Non-Toxic

Question: What about the Activity [24] of the same compound?
Answer: 70 µL⁻¹

Question: What about the Activity [25] of the same compound?
Answer: 119 g/L

Question: And the Activity [26]?
Answer: 1.72 ×10⁹ /L

Question: What about the Activity [27] of the same compound?
Answer: Non-Toxic

Question: What does the source list for `CC(=O)Nc1ccc(OC(=O)CCCCC2CCSS2)cc1` (stereo not drawn)?
Answer: Activity [1]: 31.7%; Activity [2]: 194 ×10⁹ /L; half-life at 40000 µM [3]: 14.1 min; Activity (H9c2 [4]): Dose-dependent effect; Activity [5]: Non-Toxic; Activity [6]: 4000 µmol/L; Activity (H9c2 [7]): Dose-dependent effect; Activity (H9c2 [8]): 13.3%; Activity [9]: 64.2%; Activity [10]: 3.3 µmol/L; Activity [11]: 12 µmol/L; Activity [12]: 6.08 ×10¹² /L; Ratio [13]: 1.005; Activity (H9c2 [14]): Non-Toxic; Activity (H9c2 [15]): 8.6%; pH [16]: 7.5; Activity [17]: 1.3%; Activity [18]: 3.2 g/L; Activity (H9c2 [19]): Active; Activity [20]: Non-Toxic; Activity [21]: 2.6%; Activity [22]: 0.2%; Activity [23]: 80 µL⁻¹; Activity (Rattus norvegicus): 127.6 mmHg; Activity [24]: Non-Toxic; Activity [25]: 135 g/L; Activity [26]: 2.89 ×10⁹ /L; Activity [27]: Non-Toxic

Question: For `CC(C)Cc1ccc(C(C)C(=O)Oc2ccc(-c3cc(=S)ss3)cc2)cc1` (stereo not drawn), which Activity [1] is on record?
Answer: 35.9%

Question: And the Activity [2]?
Answer: 114 ×10⁹ /L

Question: What about the half-life at 40000 µM [3] of the same compound?
Answer: 1.4 min

Question: And the Activity (H9c2 [4])?
Answer: Dose-dependent effect

Question: What about the Activity [5] of the same compound?
Answer: Non-Toxic

Question: What about the Activity [6] of the same compound?
Answer: 500 µmol/L

Question: And the Activity (H9c2 [7])?
Answer: Dose-dependent effect

Question: And the Activity (H9c2 [8])?
Answer: 9.4%

Question: What about the Activity [9] of the same compound?
Answer: 60.4%

Question: And the Activity [10]?
Answer: 66 µmol/L

Question: And the Activity [11]?
Answer: 50 µmol/L

Question: And the Activity [12]?
Answer: 5.9 ×10¹² /L

Question: What about the Ratio [13] of the same compound?
Answer: 1.005

Question: What about the Activity (H9c2 [14]) of the same compound?
Answer: Non-Toxic

Question: What about the Activity (H9c2 [15]) of the same compound?
Answer: < 5%

Question: And the pH [16]?
Answer: 7.5

Question: What about the Activity [17] of the same compound?
Answer: 0.9%

Question: What about the Activity [18] of the same compound?
Answer: 3 g/L

Question: What about the Activity (H9c2 [19]) of the same compound?
Answer: Active

Question: And the Activity [20]?
Answer: Toxic

Question: And the Activity [21]?
Answer: 2.6%

Question: And the Activity [22]?
Answer: 0.2%

Question: And the Activity [23]?
Answer: Non-Toxic

Question: What about the Activity (Rattus norvegicus) of the same compound?
Answer: 136.7 mmHg

Question: What about the Activity [24] of the same compound?
Answer: 500 µL⁻¹

Question: What about the Activity [25] of the same compound?
Answer: 136 g/L

Question: What about the Activity [26] of the same compound?
Answer: 3.27 ×10⁹ /L

Question: What about the Activity [27] of the same compound?
Answer: Non-Toxic
